Experimental findings from ChEMBL document CHEMBL1833920, “Antimalarial activity of imidazo[2,1-a]isoindol-5-ol derivatives and related compounds” (Eur J Med Chem, 2011) are described below.

For data set [1], the system named is Plasmodium falciparum. The data set is described as follows: Antiplasmodial activity against chloroquine-sensitive Plasmodium falciparum 3D7 infected in human O positive erythrocytes after 48 hrs by SYBR green-I based fluorescence assay. The data set is classed as functional, organism-based. Particulars: 3D7, 48 h. The method, boiled down:
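3D7 was cultured at 37 °C, 5% CO₂, in O+ human erythrocytes at 5% hematocrit, in RPMI 1640 with 2% human serum, 0.2% NaHCO₃, 0.5% Albumax II, hypoxanthine and gentamicin. Cultures were sorbitol-synchronized (mostly late rings/early trophozoites). Drugs from DMSO stocks were serially diluted in triplicate wells (final DMSO ≤0.001%) and incubated 48 h. Read-out was SYBR Green I in lysis buffer, 1 h dark RT, ex 485/em 530 nm. EC₅₀ was taken as 50% fluorescence reduction, as the mean of triplicate experiments.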

The nature of data set [2]: Cytotoxicity against african green monkey CV1 cells. The data set is classed as cell-based, CV-1. Particulars: chlorocebus aethiops.
The subject of data set [3] is Plasmodium berghei. The data set is described as follows: Antimalarial activity against Plasmodium berghei NK65 infected in Swiss mouse assessed as inhibition of parasitemia at 50 mg/kg, ip administered 2 hrs postinfection daily for 4 days measured on day 5. The data set is classed as functional. Particulars: route intraperitoneal. The method in brief:
(§1)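 Swiss male mice (20 ± 2 g) were infected on day 0 with 10⁷ parasitized cells, in groups of five. Dosing was i.p. at 50 or 25 mg/kg/day from day 0 (2 h post-infection) to day 3. Parasitemia on day 4 was counted from Giemsa-stained tail thin smears (≥9000 RBC, 1000×). Results were compared with untreated and CQ 5 mg/kg/day controls, and % inhibition was calculated relative to untreated parasitemia.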

The test system of data set [4] is Plasmodium falciparum. The data set is described as follows: Ratio of chloroquine IC50 to Compound IC50 for chloroquine-sensitive Plasmodium falciparum 3D7. The data set is classed as functional.
Data set [5] in a line: Intestinal absorption in human. The data set is classed as ADME, organism-based. The conditions noted are these: in vivo, read-out: HIA.
Data set [6] can be described thus: Plasma protein binding in human. The data set is classed as ADME, organism-based.
Data set [7] concerns Plasmodium berghei. The data set is described as follows: Antimalarial activity against Plasmodium berghei NK65 infected in Swiss mouse assessed as inhibition of parasitemia at 25 mg/kg, ip administered 2 hrs postinfection daily for 4 days measured on day 5. The data set is classed as functional. The conditions noted are these: route intraperitoneal. The method in brief: as §1

The subject of data set [8] is Mus musculus. The data set is described as follows: Toxicity in Plasmodium berghei NK65 infected in Swiss mouse assessed as mouse mortality at 50 mg/kg, ip administered 2 hrs postinfection daily for 4 days measured on day 5. The data set is classed as organism-based. On the set-up: dose 50 mg/kg, route intraperitoneal. Particulars: in vivo. The method, boiled down: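 Swiss male mice (20 ± 2 g) were infected on day 0 with 10⁷ parasitized cells and kept in groups of five. Compound was given i.p. at 50 mg/kg/day, starting 2 h after infection on day 0 and continuing through day 3. Untreated (blank) and chloroquine (5 mg/kg/day) groups served as controls.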

Structures are written as SMILES.

In general, IC50 refers to the concentration at which inhibition is half-maximal. In general, CC50 refers to the concentration giving 50% cytotoxicity. In general, inhibition in vivo refers to the change of the read-out against control, counted positive when it falls. As a reminder, the fraction unbound is free concentration divided by total concentration. The compound `CSc1ccc(CC2(O)c3ccccc3C3=NCCN32)cc1` (stereo unspecified) registered a concentration for half-maximal inhibition (IC50) in data set [1] of 0.06 µM. Besides, in data set [2], the cytotoxic concentration (CC50) was over 24 µM. Besides, the inhibition in vivo at 50 mg/kg in data set [3] came to 84%. The “Ratio IC50” value in data set [4] is listed as 16.7. Further, the Fa in data set [5] is over 95%. This compound also registered a free fraction (fraction unbound) in data set [6] of over 0.1.

As for `CSc1ccc(CC2(O)c3ccccc3-c3nc4cc(C)ccc4n32)cc1` (stereo unspecified), in data set [1], it took 15.6 µM to reach half-maximal inhibition (IC50). Besides, in data set [4], the “Ratio IC50” value was under 1.

Compound `OC1(Cc2ccc3c(c2)OCO3)c2ccccc2C2=NCCN21` (stereo unspecified) yielded a concentration for half-maximal inhibition (IC50) in data set [1] of 2.2 µM. This compound also had a CC50 in data set [2] of over 32 µM. Further, the inhibition in vivo at 50 mg/kg in data set [3] is 53%. For the same compound, the “Ratio IC50” value in data set [4] is listed as under 1. In addition, in data set [5], the Fa was over 95%. In data set [6], this compound registered a free fraction (fraction unbound) of over 0.1.

The compound `OC1(Cc2ccsc2)c2ccccc2C2=NCCN21` (stereo unspecified) yielded a half-inhibitory concentration (IC50) in data set [1] of 6.6 µM. Further, in data set [4], the “Ratio IC50” value is under 1.

For the compound `OC1(Cc2ccccc2Cl)c2ccccc2C2=NCCN21` (stereo unspecified), in data set [1], the midpoint of inhibition, the IC50, lay at 15.2 µM. Also, in data set [4], the “Ratio IC50” value is under 1.

In data set [1], `Cn1c(CC2(O)c3ccccc3C3=NCCN32)cc2ccccc21` (stereo unspecified) showed an IC50 of 13.5 µM. The “Ratio IC50” value in data set [4] was under 1.

As to `OC1(Cc2ccc(Cl)c(Cl)c2)c2ccccc2C2=NCCN21` (stereo unspecified), the IC50 in data set [1] came out at 0.3 µM. For the same compound, the inhibition in vivo at 25 mg/kg in data set [7] was 19%. Further, the Activity result in data set [8] is “Toxic”. In data set [4], the “Ratio IC50” value turned out to be 3.3. The Fa in data set [5] is over 95%. Besides, in data set [6], the unbound share (fraction unbound) was over 0.1.

`COc1ccc(CC2(O)c3ccccc3C3=NCCN32)cc1OC` (stereo unspecified): it took 27.6 µM to reach half-maximal inhibition in data set [1] (IC50). The compound further returned a 50% cytotoxic concentration (CC50) in data set [2] of over 30 µM. Also, the “Ratio IC50” value in data set [4] is on record as under 1.

`COc1ccc(CC2(O)c3ccccc3C3=NCCN32)cc1` (stereo unspecified) returned a half-inhibitory concentration (IC50) in data set [1] of 0.24 µM. For the same compound, the inhibition in vivo at 50 mg/kg in data set [3] turned out to be 23%. In addition, the “Ratio IC50” value in data set [4] was determined as 4.2. For the same compound, the Fa in data set [5] is over 95%. In data set [6], this compound yielded a fraction unbound of over 0.1.

Take `OC1(Cc2ccc(Cl)cc2)c2ccccc2C2=NCCN21` (stereo unspecified): in data set [2], the CC50 is over 16 µM. In addition, the inhibition in vivo at 50 mg/kg in data set [3] came to 7%. Also, in data set [4], the “Ratio IC50” value turned out to be 8.3. In addition, the Fa in data set [5] is over 95%. In data set [6], this compound came in with an unbound share (fraction unbound) of over 0.1.

For `OC1(Cc2ccccc2)c2ccccc2C2=NCCN21` (stereo unspecified), inhibition in data set [1] was half-maximal at 37.8 µM (IC50). Further, the “Ratio IC50” value in data set [4] is given as under 1.

In data set [1], `OC1(Cc2ccc3ccccc3c2)c2ccccc2-c2nc3ccccc3n21` (stereo unspecified) registered an IC50 of over 30 µM. In addition, the “Ratio IC50” value in data set [4] is reported as under 1.

As for `CSc1ccc(C=C2c3ccccc3C(=O)N2c2cc(Cl)ccc2N)cc1` (mixture of isomers), in data set [1], the half-inhibitory concentration (IC50) is 13.9 µM. Also, in data set [4], the “Ratio IC50” value is given as under 1.

In turn, `Oc1ccc(CC2(O)c3ccccc3C3=NCCN32)cc1Cl` (stereo unspecified) displayed a half-maximal inhibitory concentration (IC50) in data set [1] of over 35 µM. The “Ratio IC50” value in data set [4] was under 1.

`Oc1ccc(CC2(O)c3ccccc3C3=NCCN32)cc1` (stereo unspecified) registered an IC50 in data set [1] of over 35 µM. Also, the “Ratio IC50” value in data set [4] was under 1.

As to `CSc1ccc(CC2(O)c3ccccc3-c3nc4ccccc4n32)cc1` (stereo unspecified), in data set [1], the IC50 is over 27 µM. In data set [4], the “Ratio IC50” value is under 1.

Turning to `OC1(Cc2ccc(F)cc2F)c2ccccc2C2=NCCN21` (stereo unspecified), in data set [1], it took 33.3 µM to reach half-maximal inhibition (IC50). Further, the “Ratio IC50” value in data set [4] is reported as under 1.

`OC1(Cc2cccs2)c2ccccc2C2=NCCN21` (stereo unspecified) yielded a half-inhibitory concentration (IC50) in data set [1] of 19.6 µM. In addition, in data set [4], the “Ratio IC50” value is on record as under 1.

Regarding `COc1cccc(CC2(O)c3ccccc3C3=NCCN32)c1` (stereo unspecified), the IC50 in data set [1] stood at 8.36 µM. In addition, in data set [4], the “Ratio IC50” value is under 1.

`OC1(Cc2cccc3ccccc23)c2ccccc2C2=NCCN21` (stereo unspecified): in data set [1], the IC50 came to 16.3 µM. The same compound returned a half-maximal cytotoxic concentration (CC50) in data set [2] of over 15 µM. The “Ratio IC50” value in data set [4] is listed as under 1.

The compound `OC1(Cc2ccc3ccccc3c2)c2ccccc2C2=NCCN21` (stereo unspecified) returned an IC50 in data set [1] of 0.06 µM. The inhibition in vivo at 25 mg/kg in data set [7] was determined as 87%. Moreover, the Activity entry in data set [8] was “Toxic”. Besides, in data set [4], the “Ratio IC50” value amounted to 16.7. In addition, the Fa in data set [5] is over 95%. Further, in data set [6], the fraction unbound was over 0.1.

In turn, `OC1(Cc2ccc(Cl)cc2Cl)c2ccccc2C2=NCCN21` (stereo unspecified) returned a concentration for half-maximal inhibition (IC50) in data set [1] of 8.8 µM. Also, the “Ratio IC50” value in data set [4] is listed as under 1.

On to `OC1(Cc2cc(F)cc(F)c2)c2ccccc2C2=NCCN21` (stereo unspecified), for which the IC50 in data set [1] is over 35 µM. In data set [4], the “Ratio IC50” value is on record as under 1.

In data set [1], `COc1cc(CC2(O)c3ccccc3C3=NCCN32)cc(OC)c1OC` (stereo unspecified) showed an IC50 of 1.49 µM. Besides, in data set [3], the inhibition in vivo at 50 mg/kg was under 5%. For the same compound, the “Ratio IC50” value in data set [4] is on record as under 1. For the same compound, in data set [5], the Fa was over 95%. This compound also had a free fraction (fraction unbound) in data set [6] of over 0.1.

As for `Nc1ccc(Cl)cc1N1C(=O)c2ccccc2C1=Cc1ccc2ccccc2c1` (mixture of isomers), half-maximal inhibition in data set [1] (IC50) was put at 10 µM. Besides, the “Ratio IC50” value in data set [4] was under 1.

As for `OC1(Cc2ccc(F)cc2)c2ccccc2C2=NCCN21` (stereo unspecified), the concentration for half-maximal inhibition (IC50) in data set [1] stood at 4.2 µM. Also, the “Ratio IC50” value in data set [4] is listed as under 1.

As for `COc1ccccc1CC1(O)c2ccccc2C2=NCCN21` (stereo unspecified), the IC50 in data set [1] was over 35 µM. Also, in data set [4], the “Ratio IC50” value is reported as under 1.
